ChEMBL document CHEMBL1667822, “Selective antagonists of mouse trace amine-associated receptor 1 (mTAAR1): discovery of EPPTB (RO5212773)” (Bioorg Med Chem Lett, 2011)

Experiments:
[1] = target: T1, Trace amine-associated receptor 1 (Mus musculus, UniProt Q923Y8); experiment: Antagonist activity at mouse TAAR1 assessed as reversal of endogenous beta-PEA effect; type: functional
In short: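 Mouse TAAR1 antagonist dose–response run as an in vitro cAMP functional assay. Efficacy is the reversal of the effect of the endogenous agonist β-PEA, with 100% efficacy defined as 0% min% stim. Values are averages of at least two independent experiments.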

[2] = target: Trace amine-associated receptor 1 (Mus musculus) (UniProt Q923Y8); experiment: Antagonist activity at mouse TAAR1 assessed as residual stimulation by in vitro cAMP functional assay relative to control; parameters: concentration or dose not given beside the values
Sequence of Trace amine-associated receptor 1 (Mus musculus) (Q923Y8 whole entry): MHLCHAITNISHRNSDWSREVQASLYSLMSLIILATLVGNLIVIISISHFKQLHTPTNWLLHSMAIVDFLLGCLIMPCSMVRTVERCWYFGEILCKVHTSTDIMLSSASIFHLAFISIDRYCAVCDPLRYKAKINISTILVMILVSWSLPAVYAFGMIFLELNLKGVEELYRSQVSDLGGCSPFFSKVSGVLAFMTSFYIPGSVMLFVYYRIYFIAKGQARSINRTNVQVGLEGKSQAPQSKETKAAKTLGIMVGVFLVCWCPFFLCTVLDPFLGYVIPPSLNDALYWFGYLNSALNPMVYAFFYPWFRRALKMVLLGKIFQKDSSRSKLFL
In short: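 Mouse TAAR1 in vitro cAMP functional assay using the endogenous agonist β-PEA. The read-out is the residual β-PEA stimulation remaining at the maximum test-compound concentration. Values are averages of at least two independent experiments.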

[3] = target: T1, Trace amine-associated receptor 1; experiment: Inhibition of mouse TAAR1
[4] = Aqueous solubility of the compound; type: physicochemical; settings: buffer
Liver microsomes = experiment: Intrinsic clearance in human liver microsomes measured per mg of protein; type: ADME, Microsome
In short: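 In vitro incubation with human liver microsomes. Intrinsic clearance is expressed per mg microsomal protein per minute.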

[5] = Intrinsic clearance in mouse liver microsomes measured per mg of protein; type: ADME, Microsome
In short: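 Intrinsic clearance from in vitro incubation of compound with mouse liver microsomes, expressed per mg microsomal protein.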

[6] = target: T2, Trace amine-associated receptor 1 (Homo sapiens, UniProt Q96RJ0); experiment: Inhibition of human TAAR1
T2 sequence (Q96RJ0 whole entry): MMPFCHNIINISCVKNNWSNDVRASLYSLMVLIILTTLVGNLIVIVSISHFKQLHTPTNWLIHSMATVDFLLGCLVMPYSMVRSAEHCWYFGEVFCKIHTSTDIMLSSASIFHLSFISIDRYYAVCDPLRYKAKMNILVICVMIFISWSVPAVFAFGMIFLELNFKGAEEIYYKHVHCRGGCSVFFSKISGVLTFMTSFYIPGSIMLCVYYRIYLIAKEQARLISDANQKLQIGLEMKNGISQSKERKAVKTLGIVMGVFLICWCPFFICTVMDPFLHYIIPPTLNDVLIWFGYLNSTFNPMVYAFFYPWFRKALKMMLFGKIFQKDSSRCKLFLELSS
In short: (§1)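 In vitro cAMP functional assay with antagonism read as reversal of the response to the endogenous agonist beta-PEA. Efficacy was scaled so that 100% equals 0% minimum stimulation. Residual beta-PEA stimulation was taken at the highest test-compound concentration. Values are means of at least two independent experiments, with duplicates typically within a twofold margin.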

[7] = target: Trace amine-associated receptor 1 (Rattus norvegicus, UniProt Q923Y9); experiment: Inhibition of rat TAAR1; in short: as §1
Sequence of Trace amine-associated receptor 1 (Rattus norvegicus, UniProt Q923Y9) (Q923Y9 whole entry): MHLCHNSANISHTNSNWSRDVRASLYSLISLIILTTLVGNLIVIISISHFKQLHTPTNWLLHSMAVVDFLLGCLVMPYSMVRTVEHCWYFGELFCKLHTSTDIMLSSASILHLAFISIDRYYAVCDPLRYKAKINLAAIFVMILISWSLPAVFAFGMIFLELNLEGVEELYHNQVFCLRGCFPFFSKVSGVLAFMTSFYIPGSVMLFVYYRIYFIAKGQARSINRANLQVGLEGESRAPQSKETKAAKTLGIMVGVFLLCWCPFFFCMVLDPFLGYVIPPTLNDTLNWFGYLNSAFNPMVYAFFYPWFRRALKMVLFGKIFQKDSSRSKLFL

[8] = target: T2, Trace amine-associated receptor 1; experiment: Antagonist activity at human TAAR1 assessed as reversal of endogenous beta-PEA effect; type: functional; in short: as §1
[9] = Lipophilicity, log D of the compound; type: physicochemical; settings: octanol/water

T1 sequence (Q923Y8 whole entry): as the sequence (Q923Y8 whole entry) above

IC50 [1] [µM]	Activity [2] [%]	Ki [3] [µM]	SMILES	also measured
0.014	3	–	COc1cccc(NC(=O)c2ccc(NCc3ccccc3)c([N+](=O)[O-])c2)c1	–
0.12	0	–	CC(=O)c1cccc(NC(=O)c2ccc(N3CCCC3)c(C(F)(F)F)c2)c1	–
–	–	0.139	COc1cccc(NC(=O)c2ccc(F)c(C(C)=O)c2)c1	–
0.07	0	–	Cc1cccc(NC(=O)c2ccc(N3CCCC3)c(C(F)(F)F)c2)c1	–
–	–	1.58	COc1cccc(NC(=O)c2ccc(F)c(C)c2)c1	–
–	–	–	COc1cccc(NC(=O)c2cnc(N3CCCC3)c(C(F)(F)F)c2)c1	clearance [5]: 321 µL/min/mg
–	–	6	COc1cccc(NC(=O)c2cccc(S(C)(=O)=O)c2)c1	–
0.013	14	–	CCCNc1ccc(C(=O)Nc2cccc(OC)c2)cc1[N+](=O)[O-]	–
0.043	0	–	COc1cccc(NC(=O)c2ccc(Br)c([N+](=O)[O-])c2)c1	–
–	–	7.43	COc1cccc(NC(=O)c2ccc(F)c(S(N)(=O)=O)c2)c1	–
0.06	0	–	COc1cccc(NC(=O)c2ccc(N3CCC(C)CC3)c([N+](=O)[O-])c2)c1	solubility [4]: < 1 µg/mL; logD [9]: > 3; clearance (Liver microsomes): 154 µL/min/mg; clearance [5]: 396 µL/min/mg; Ki [6]: > 20 µM; IC50 [8]: 3.79 µM
0.02	0	–	O=C(Nc1cccc(F)c1)c1ccc(N2CCCC2)c(C(F)(F)F)c1	–
0.027	0	0.004	CC(C)Oc1cccc(NC(=O)c2ccc(N3CCCC3)c(C(F)(F)F)c2)c1	–
0.187	0	–	O=C(Nc1cccc(OC(F)F)c1)c1ccc(N2CCCC2)c(C(F)(F)F)c1	–
0.067	0	0.003	COc1cccc(NC(=O)c2ccc(N3CCCC3)c(C(F)(F)F)c2)c1	clearance [5]: 341 µL/min/mg
–	–	0.262	COc1cccc(NC(=O)c2ccc(-n3cccn3)c([N+](=O)[O-])c2)c1	–
–	–	1.92	COc1cccc(NC(=O)c2ccc(N)c([N+](=O)[O-])c2)c1	–
–	–	0.164	COc1cccc(NC(=O)c2ccc(N3CCN(C)CC3)c([N+](=O)[O-])c2)c1	–
–	–	0.025	COc1cccc(NC(=O)c2ccc(Cl)c(Cl)c2)c1	–
0.2	9	–	COc1cccc(NC(=O)c2ccc(N3CCC3)c([N+](=O)[O-])c2)c1	–

IC50 [1] [µM]	Activity [2] [%]	Ki [3] [µM]	SMILES	also measured
0.364	0	–	O=C(Nc1cccc(OC(F)(F)C(F)F)c1)c1ccc(N2CCCC2)c(C(F)(F)F)c1	–
0.019	0	–	COc1cccc(NC(=O)c2ccc(N3CCCCC3)c([N+](=O)[O-])c2)c1	–
0.012	0	–	COc1cccc(NC(=O)c2ccc(Cl)c([N+](=O)[O-])c2)c1	–
–	–	–	COc1cccc(NC(=O)c2cnc(N3CCC(C)CC3)c(C(F)(F)F)c2)c1	logD [9]: > 4; clearance [5]: 107 µL/min/mg
–	–	0.082	O=C(Nc1cccc(Oc2ccccc2)c1)c1ccc(N2CCCC2)c(C(F)(F)F)c1	–
–	–	0.694	COc1cccc(NC(=O)c2ccc(F)c(S(=O)(=O)N3CCCCC3)c2)c1	–
0.079	0	0.103	COc1cccc(NC(=O)c2ccc(N3CCOCC3)c([N+](=O)[O-])c2)c1	logD [9]: 2.7; clearance [5]: 18 µL/min/mg
–	–	0.138	COc1cccc(NC(=O)c2ccc(F)c(OC(F)(F)F)c2)c1	–
–	–	0.149	COc1cccc(NC(=O)c2ccc(F)c(C#N)c2)c1	–
0.665	0	0.189	COc1cccc(NC(=O)c2cccc([N+](=O)[O-])c2)c1	–
0.568	0	–	O=C(Nc1cccc(Br)c1)c1ccc(N2CCCC2)c(C(F)(F)F)c1	–
0.142	0	–	COc1cccc(NC(=O)c2ccc(NC(C)C)c([N+](=O)[O-])c2)c1	–
0.175	0	–	COc1cccc(NC(=O)c2ccc(Nc3ccccc3)c([N+](=O)[O-])c2)c1	–
0.017	0	–	COc1cccc(NC(=O)c2ccc(N3CCCC3)c([N+](=O)[O-])c2)c1	–
–	–	0.229	COc1cccc(NC(=O)c2ccc(F)c(F)c2)c1	–
0.47	0	–	CCc1cccc(NC(=O)c2ccc(N3CCCC3)c(C(F)(F)F)c2)c1	–
–	–	0.101	O=C(Nc1cccc(OC(F)(F)F)c1)c1ccc(N2CCCC2)c(C(F)(F)F)c1	–
0.075	23	–	CCNc1ccc(C(=O)Nc2cccc(OC)c2)cc1[N+](=O)[O-]	–
0.245	0	–	O=C(Nc1cccc(Cl)c1)c1ccc(N2CCCC2)c(C(F)(F)F)c1	–

SMILES	IC50 [1] [µM]	Activity [2] [%]	Ki [3] [µM]	also measured
COc1cccc(NC(=O)c2ccc(S(=O)(=O)N3CC(C)CC(C)C3)c(F)c2)c1 (racemic)	0.006	28	0.004	solubility [4]: < 1 µg/mL; clearance (Liver microsomes): 538 µL/min/mg; clearance [5]: 1700 µL/min/mg; Ki [6]: > 20 µM; Ki [7]: 1.39 µM; IC50 [8]: > 10 µM
